The source of these data is ChEMBL document CHEMBL2016466, “Design, synthesis, and biological evaluation of new diaminoquinazolines as β-catenin/Tcf4 pathway inhibitors” (J Med Chem, 2012).

SMILES strings stand for the structures. Some results are limits rather than exact numbers.

Assay [1] deals with HCT-116. The assay is described as follows: Growth inhibition of human HCT116 cells assessed as viable cells after 3 days using resazurin by […] assay. The format is functional, cell-based. The settings on record: HCT-116, 72 h. In a few lines:
(§1)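 Cells grown in RPMI 1640 + 10% FBS + penicillin/streptomycin, trypsinized and seeded at 2 × 10³ cells/well. Compound added 24 h later as a concentration curve starting at 10 μg/mL with nine further 2-fold dilutions. After 3 days of exposure, viability was read with CellTiter-Blue (resazurin to resorufin). IC50 is the average of three separate experiments.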

Assay [2] relates to SW480. As to the kind of experiment: Growth inhibition of human SW480 cells assessed as viable cells after 3 days using resazurin by […] assay. The assay is classed as functional, cell-based. The settings on record: SW480, 72 h. An outline of the steps:
as §1
In general terms: Alamar Blue is a resazurin reagent that responds to reducing activity.

In assay [3] the test system is HCT-116. As to the kind of experiment: Growth inhibition of human HCT116 cells assessed as clonogenic growth after 9 days using crystal violet staining. The assay is classed as functional, cell-based. The settings on record: HCT-116, 216 h. In a few lines:
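HCT116 cells in RPMI 1640 + 10% FBS + penicillin/streptomycin, plated at 300 cells/well in six-well plates 8 h before treatment with or without inhibitor (highest final concentration 1.5 μM). Incubated 9 days, then fixed with 10% acetic acid in methanol, stained with 0.05% crystal violet and colonies counted. IC50 is the average of three separate experiments.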

Assay [4] deals with TCF4/beta-catenin (Homo sapiens, UniProt P35222+Q9NQB0). The assay is described as follows: Inhibition of beta-catenin/TCF4 pathway expressed in HCT116 cells containing delta45S mutant after 24 hrs by luciferase reporter gene assay. The assay is classed as cell-based. The settings on record: hct-116. In a few lines:
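HCT116 cells at 1 × 10⁴/well, cotransfected with 50 ng TOP-FLASH reporter (Tcf4 binding sites) and 50 ng pTK-β-gal as internal control. At 4 h post-transfection, fresh medium with compound at various concentrations was added. Firefly luciferase was read 24 h after compound addition, normalized to β-galactosidase and expressed as a percentage of control luciferase activity.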
A general note: In a reporter assay the amount or activity of a reporter protein is the signal.

Assay [5] in a line: Ratio of IC50 for human HCT116 cells to IC50 for […]/TCF4 pathway expressed in HCT116 cells. The assay is classed as cell-based. As to conditions: HCT-116.

What is called IC50 is the concentration at which inhibition is half-maximal.

Chain of TCF4/beta-catenin (P35222 2-781 limits assumed, stated change not applied): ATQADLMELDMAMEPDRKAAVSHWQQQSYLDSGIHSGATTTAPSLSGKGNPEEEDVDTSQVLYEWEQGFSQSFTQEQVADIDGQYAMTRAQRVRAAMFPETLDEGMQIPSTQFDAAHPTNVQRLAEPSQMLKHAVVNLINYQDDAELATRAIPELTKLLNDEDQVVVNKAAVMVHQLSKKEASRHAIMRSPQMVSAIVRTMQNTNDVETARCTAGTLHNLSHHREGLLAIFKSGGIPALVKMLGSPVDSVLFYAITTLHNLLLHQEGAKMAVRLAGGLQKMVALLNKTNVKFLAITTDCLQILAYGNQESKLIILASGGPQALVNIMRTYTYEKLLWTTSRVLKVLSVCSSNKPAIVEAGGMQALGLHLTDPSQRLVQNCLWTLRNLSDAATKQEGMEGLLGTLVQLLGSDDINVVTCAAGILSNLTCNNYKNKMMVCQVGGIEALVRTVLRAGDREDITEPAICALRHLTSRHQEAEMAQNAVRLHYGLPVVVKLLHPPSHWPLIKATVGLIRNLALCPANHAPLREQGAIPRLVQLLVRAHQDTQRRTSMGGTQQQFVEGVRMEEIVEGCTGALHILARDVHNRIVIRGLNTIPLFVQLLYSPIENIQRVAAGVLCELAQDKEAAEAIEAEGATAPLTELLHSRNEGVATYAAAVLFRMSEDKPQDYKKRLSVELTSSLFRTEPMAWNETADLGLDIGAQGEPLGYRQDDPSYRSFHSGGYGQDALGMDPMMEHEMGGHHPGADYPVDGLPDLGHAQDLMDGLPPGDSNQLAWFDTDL
Chain of TCF4/beta-catenin (Q9NQB0 whole entry, stated change not applied): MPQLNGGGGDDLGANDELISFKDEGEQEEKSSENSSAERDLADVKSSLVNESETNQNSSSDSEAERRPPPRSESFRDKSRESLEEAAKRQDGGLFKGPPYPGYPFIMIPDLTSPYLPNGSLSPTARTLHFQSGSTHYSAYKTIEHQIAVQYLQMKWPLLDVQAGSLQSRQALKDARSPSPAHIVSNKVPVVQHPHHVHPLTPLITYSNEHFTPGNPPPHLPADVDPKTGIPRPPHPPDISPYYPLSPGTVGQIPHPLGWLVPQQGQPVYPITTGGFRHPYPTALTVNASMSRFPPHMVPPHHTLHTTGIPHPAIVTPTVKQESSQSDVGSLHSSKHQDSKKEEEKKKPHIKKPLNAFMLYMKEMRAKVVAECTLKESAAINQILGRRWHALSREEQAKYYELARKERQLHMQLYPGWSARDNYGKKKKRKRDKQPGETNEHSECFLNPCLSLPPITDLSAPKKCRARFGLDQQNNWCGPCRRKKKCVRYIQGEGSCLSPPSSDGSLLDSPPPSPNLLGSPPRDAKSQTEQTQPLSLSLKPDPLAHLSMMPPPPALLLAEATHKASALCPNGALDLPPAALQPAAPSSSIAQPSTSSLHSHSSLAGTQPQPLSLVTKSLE

`CN(C)CCCNc1nc(NCc2ccc(NC(=O)c3ccc(F)cc3)cc2)c2ccccc2n1`: the figures for the IC50 in assay [1] and in assay [2] were 10000 nM and 14000 nM, respectively.

With `CCCNc1nc2ccccc2c(NCc2ccc(NC(=O)c3ccc(F)cc3)cc2)c1C#N`, the IC50 in assay [1] and in assay [2] was more than 20000 nM throughout.

For `CCCNc1nc(NCc2ccc(C(=O)Nc3ccc(F)cc3)cc2)c2ccccc2n1`, the IC50 in assay [3] is 684 nM; in assay [4], 3 µM; in assay [1] it was 1500 nM; in assay [2] it was 1600 nM.

Turning to `CN(C)c1nc(NCc2ccc(NC(=O)c3ccncc3)cc2)c2ccccc2n1`, the IC50 in assay [1] was determined as 15000 nM; in assay [2], 11000 nM.

On to `CNc1nc(NCc2ccc(C(=O)Nc3ccc(F)cc3)cc2)c2ccccc2n1`, for which the concentration for half-maximal inhibition (IC50) in assay [1] amounted to 2900 nM; in assay [2], 4100 nM.

`CNc1ncc(C)c(NCc2ccc(NC(=O)c3ccc(F)cc3)cc2)n1`: the IC50 in assay [1] and in assay [2] was more than 20000 nM throughout.

Consider `CC1CN(c2nc(NCc3ccc(C(=O)Nc4ccc(F)cc4)cc3)c3ccccc3n2)CCN1` (racemic), for which the IC50 in assay [4] was more than 5 µM; in assay [1] it was 2800 nM; in assay [2], 3200 nM.

Regarding `Cc1ccc2nc(N(C)C)nc(NCc3ccc(C(=O)N[C@H]4C[C@@H]4c4ccccc4)cc3)c2c1` (relative stereo), the figures for the IC50 in assay [4], in assay [1] and in assay [2] were 3 µM, 1300 nM and 2400 nM, respectively.

`CNc1nc(NCc2ccc(NS(=O)(=O)c3ccc(F)cc3)cc2)c2ccccc2n1`: the IC50 came out at 5300 nM in assay [1] and 4800 nM in assay [2].

For the molecule `CN(C)c1nc(NCc2ccc(NC(=O)c3ccc(F)cc3)cc2)c2ccccc2n1`, the values for the IC50 in assay [1] and in assay [2] were 1300 nM and 2200 nM, respectively.

As for `CCCNc1nc(NCc2ccc(C(=O)NCc3ccc(F)cc3)cc2)c2cc(C)ccc2n1`, the IC50 in assay [1] turned out to be 4400 nM; in assay [2], 2200 nM.

Take `CCNc1nc(NCc2ccc(NC(=O)c3ccc(F)cc3)cc2Cl)c2ccccc2n1`: the IC50 in assay [1] came out at 1500 nM; in assay [2] it was 1600 nM.

In the case of `Cc1ccc2nc(N(C)C)nc(NCc3ccc(C(=O)Nc4ccc(Cl)nc4)cc3)c2c1`, the values for the IC50 in assay [4], in assay [1] and in assay [2] were 2.5 µM, 1300 nM and 1100 nM, respectively.

As for `CNc1nc(NCc2ccc(C(=O)NC3CCN(Cc4ccc(F)cc4)CC3)cc2)c2cc(C)ccc2n1`, the IC50 stood at 3 µM in assay [4], 1200 nM in assay [1] and 1300 nM in assay [2].

As for `CCNc1ncc(C)c(NCc2ccc(NC(=O)c3ccc(F)cc3)cc2)n1`, the IC50 in assay [1] and in assay [2] was more than 20000 nM in each case.

Take `Cc1ccc2nc(N(C)C)nc(NCc3ccc(C(=O)N4CCC(C(=O)NCc5ccc(F)cc5)CC4)cc3)c2c1`: the IC50 in assay [1] and in assay [2] was 5600 nM each time.

For `CN1CCN(c2nc(NCc3ccc(NC(=O)c4ccncc4)cc3)c3ccccc3n2)CC1`, the IC50 in assay [1] and in assay [2] was more than 20000 nM each time.

As for `CN(C)CCCNc1nc(NCc2ccc(NC(=O)c3ccc(CN4CCN(C)CC4)cc3)cc2)c2ccccc2n1`, the IC50 in assay [1] and in assay [2] was more than 20000 nM in each case.

As to `CNc1nc2ccccc2c(NCc2ccc(NC(=O)c3ccc(F)cc3)cc2)c1C#N`, the IC50 in assay [1] and in assay [2] was more than 20000 nM each time.

For the molecule `CN1CCN(c2nc(NCc3ccc(NC(=O)c4ccc(F)cc4)cc3)c3ccccc3n2)CC1`, the half-inhibitory concentration (IC50) worked out at 1800 nM in assay [1] and 2500 nM in assay [2].

Consider `CCNc1nc(NCc2ccc(NC(=O)c3ccc(F)cc3)cc2)c2ccccc2n1`, for which the results for the IC50 in assay [4], in assay [1] and in assay [2] were 3 µM, 1400 nM and 2300 nM, respectively. For the same molecule, in assay [5], the Ratio IC50 worked out at 2.

As for `CNc1ncc(Br)c(NCc2ccc(NC(=O)c3ccc(F)cc3)cc2)n1`, the IC50 in assay [1] and in assay [2] was more than 20000 nM throughout.

`O=S(=O)(Nc1ccc(CNc2nc(NC3CC3)nc3ccccc23)cc1)c1ccc(F)cc1`: the IC50 in assay [1] turned out to be 4900 nM; in assay [2], 4100 nM.

For the molecule `Cc1ccc(S(=O)(=O)Nc2ccc(CNc3nc(N(C)C)nc4ccccc34)cc2)cc1`, the IC50 in assay [1] was determined as 11000 nM; in assay [2], 13000 nM.

In the case of `CCCNc1nc(NCc2ccc(C(=O)N3CCC(C(=O)NCc4ccc(F)cc4)CC3)cc2)c2cc(C)ccc2n1`, the IC50 in assay [1] is 4600 nM; in assay [2], 5200 nM.

Regarding `C=CCNc1nc(NCc2ccc(C(=O)Nc3ccc(F)cc3)cc2)c2cc(C)ccc2n1`, the IC50 was found to be 13000 nM in assay [1] and 10000 nM in assay [2].

`CN(C)c1nc(NCc2ccc(C(=O)Nc3ccc(F)cc3)cc2)c2ccccc2n1`: the concentration for half-maximal inhibition (IC50) in assay [4] came to 3 µM; in assay [1] it was 1900 nM; in assay [2], 2600 nM.

For `CCCNc1nc(NCc2ccc(C(=O)Nc3ccc(Cl)nc3)cc2)c2cc(C)ccc2n1`, the figures for the IC50 in assay [4], in assay [1] and in assay [2] were 2.5 µM, 1500 nM and 2100 nM, respectively.

Regarding `CNc1nc(NCc2ccc(NC(=O)c3ccc(F)cc3)cc2)c2ccccc2n1`, the IC50 in assay [4] was determined as 3.5 µM; in assay [1], 1600 nM; in assay [2], 2000 nM. Moreover, the Ratio IC50 in assay [5] is 2.

Consider `CCCNc1nc(NCc2ccc(C(=O)N3CCC(C(=O)NCc4ccc(F)cc4)CC3)cc2)c2ccccc2n1`, for which the IC50 in assay [1] is 5500 nM; in assay [2] it was 5700 nM.

On to `CNc1nc(NCc2ccc(NS(=O)(=O)c3ccc(C)cc3)cc2)c2ccccc2n1`, for which the IC50 in assay [1] was 5800 nM; in assay [2] it was 4900 nM.

On to `Cc1ccc2nc(N3CCNC(C)C3)nc(NCc3ccc(C(=O)NC4CCN(Cc5ccc(F)cc5)CC4)cc3)c2c1` (racemic), for which the IC50 in assay [4] was more than 5 µM; in assay [1] it was 2000 nM; in assay [2], 1000 nM.

As to `CCCNc1nc(NCc2ccc(C(=O)NC3CCN(Cc4ccc(F)cc4)CC3)cc2)c2cc(C)ccc2n1`, the IC50 in assay [4] came to 3 µM; in assay [1] it was 1600 nM; in assay [2], 1100 nM.

Regarding `CNc1nc(NCc2ccc(NC(=O)c3ccc(F)cc3)cc2Cl)c2ccccc2n1`, the IC50 in assay [1] worked out at 2000 nM; in assay [2] it was 2300 nM.

For the molecule `CN(C)c1nc(NCc2ccc(C(=O)N3CCC(C(=O)NCc4ccc(F)cc4)CC3)cc2)c2ccccc2n1`, the IC50 stood at 5700 nM in assay [1] and 5500 nM in assay [2].

For the molecule `CCNc1nc(NCc2ccc(C(=O)Nc3ccc(F)cc3)cc2)c2ccccc2n1`, the IC50 in assay [4] is 3.5 µM; in assay [1], 1900 nM; in assay [2] it was 2500 nM.

Regarding `Cc1ccc2nc(N(C)C)nc(NCc3ccc(C(=O)NCc4ccc(F)cc4)cc3)c2c1`, the IC50 was determined as 298 nM in assay [3], 2 µM in assay [4], 900 nM in assay [1] and 1100 nM in assay [2].

`CCNc1nc(NCc2ccc(C(=O)N[C@H]3C[C@@H]3c3ccccc3)cc2)c2cc(C)ccc2n1` (relative stereo): the IC50 in assay [4] was 3.5 µM; in assay [1], 1700 nM; in assay [2], 1800 nM.

Consider `Cc1ccc(S(=O)(=O)Nc2ccc(CNc3nc(N4CCN(C)CC4)nc4ccccc34)cc2)cc1`, for which the IC50 in assay [1] and in assay [2] was more than 20000 nM in each case.

As to `CNc1nc(NCc2ccc(NC(=O)c3ccncc3)cc2)c2ccccc2n1`, the IC50 in assay [1] and in assay [2] was more than 20000 nM in each case.

Consider `CNc1nc(NCc2ccc(C(=O)NCCc3ccc(F)cc3)cc2)c2cc(C)ccc2n1`, for which the IC50 came out at 1 µM in assay [4], 1100 nM in assay [1] and 1500 nM in assay [2].

For the molecule `CCCNc1nc(NCc2ccc(C(=O)NCCc3ccc(F)cc3)cc2)c2cc(C)ccc2n1`, the figures for the IC50 in assay [4], in assay [1] and in assay [2] were 2 µM, 1600 nM and 1600 nM, respectively.

With `Cc1ccc2nc(N(C)C)nc(NCc3ccc(C(=O)NCCc4ccc(F)cc4)cc3)c2c1`, the 50% inhibitory concentration (IC50) in assay [3] was found to be 264 nM; in assay [4], 1.5 µM; in assay [1], 600 nM; in assay [2], 1400 nM.

As for `Cc1ccc2nc(N(C)C)nc(NCc3ccc(C(=O)NC4CCN(Cc5ccc(F)cc5)CC4)cc3)c2c1`, the IC50 in assay [3] was 313 nM; in assay [4], 2.5 µM; in assay [1], 800 nM; in assay [2] it was 1100 nM.

For `C=CCNc1nc(NCc2ccc(C(=O)NC3CCN(C(=O)c4ccc(F)cc4)CC3)cc2)c2cc(C)ccc2n1`, the IC50 in assay [1] was 6900 nM; in assay [2], 5200 nM.

Take `Cc1ccc2nc(N3CCNC(C)C3)nc(NCc3ccc(C(=O)NCc4ccc(F)cc4)cc3)c2c1` (racemic): the IC50 is 2900 nM in assay [1] and 1400 nM in assay [2].

In the case of `C=CCNc1nc(NCc2ccc(C(=O)Nc3ccc(F)cc3)cc2)c2ccccc2n1`, the IC50 was found to be 14000 nM in assay [1] and 11000 nM in assay [2].

Regarding `CCCNc1nc(NCc2ccc(C(=O)NC3CCN(C(=O)c4ccc(F)cc4)CC3)cc2)c2cc(C)ccc2n1`, the IC50 in assay [1] is 6800 nM; in assay [2] it was 5500 nM.

In the case of `CNc1nc(NCc2ccc(NC(=O)c3ccc(CN4CCN(C)CC4)cc3)cc2)c2ccccc2n1`, the IC50 in assay [1] was 10000 nM; in assay [2], 11000 nM.

On to `O=C(Nc1ccc(F)cc1)c1ccc(CNc2nc(NC3CC3)nc3ccccc23)cc1`, for which the IC50 in assay [1] is 2700 nM; in assay [2], 2600 nM.

In the case of `CCCCNc1nc(NCc2ccc(C(=O)Nc3ccc(F)cc3)cc2)c2ccccc2n1`, the IC50 was found to be 381 nM in assay [3], 1.5 µM in assay [4], 1400 nM in assay [1] and 1000 nM in assay [2].
